In test [1] the test system is PANC-1. In words: Anti-diabetic activity against high glucose induced human PANC-1 cells assessed as decrease in glucose induced alpha-glucosidase expression by measuring by measuring minimum fractional index at 5 uM incubated for 23 hrs and measured after 24 hrs by flow cytometric analysis (reference value: 4361 +/- 257.83). The format is functional. In general terms: Flow cytometry measures light scatter and fluorescence of single cells or particles in a stream.

Test [2] concerns Rattus norvegicus. In words: Antidiabetic activity against streptozotocin-induced Wistar rat assessed as decrease in total cholesterol at 10 mg/kg, po administered for 21 days measured on day 35. To be noted: time 35.0 day. The format is functional, organism-based. An outline of the steps:
(§1)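 STZ-diabetic Wistar rats in six groups (normal, vehicle 0.5% CMC oral, STZ, STZ + test compounds, STZ + pioglitazone); oral treatment started day 14 after STZ on day 1. Markers measured in serum, pancreatic homogenate or whole blood, as named in each line. Groups compared by one-way ANOVA.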

In test [3] the target is alpha-glucosidase (Saccharomyces cerevisiae). In words: Inhibition of Saccharomyces cerevisiae alpha-glucosidase using 4-nitrophenyl-alpha-D-glucopyranoside as substrate incubated with compound for 15 to 20 min by absorbance based analysis.
Test [4] relates to Rattus norvegicus. In words: Antidiabetic activity against STZ-induced oxidative stress in Wistar rats model assessed as increase GSH serum level at 10 mg/kg, po administered for 21 days measured on day 35 by absorbance based UV-spectroscopic analysis. The format is functional, organism-based. To be noted: time 35.0 day. A digest of the protocol: as §1
For test [5], the species on record is Rattus norvegicus. Put plainly: Anti-diabetic activity against STZ-induced diabetic Wistar rat model assessed as reduced in swelling […] by H and E staining based analysis. The test is classed as functional, organism-based. A digest of the protocol: (§2)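 Pancreas, liver and kidney from STZ-diabetic rats treated as in the in vivo schedule. Sections stained with haematoxylin and eosin and examined by light microscopy at 40× (50 μm scale bar). Islet boundaries, β-cells, central vein, sinusoids, trabeculae, and tubular necrosis or swelling were scored.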

The species named for test [6] is Rattus norvegicus. Put plainly: Anti-diabetic activity against STZ-induced diabetic Wistar rat model assessed as increase in number of trabeculae cells […] by H and E staining based analysis. The test is classed as functional, organism-based. An outline of the steps:
as §2

For test [7], the system named is PANC-1. Put plainly: Anti-diabetic activity against high glucose induced human PANC-1 cells assessed as decrease in glucose induced alpha-amylase expression by measuring by measuring minimum fractional index at 5 uM incubated for 23 hrs and measured after 24 hrs by flow cytometric analysis (reference value: 2887 +/- 95.87). The test is classed as functional.
Test [8] is filed under the species Rattus norvegicus. Put plainly: Anti-diabetic activity against STZ-induced diabetic Wistar rat model assessed as increase beta-cells […] by H and E staining based analysis. The test is classed as functional, organism-based. A digest of the protocol:
as §2

For test [9], the species on record is Rattus norvegicus. Put plainly: Anti-diabetic activity against STZ-induced diabetic Wistar rat model assessed as increase increase in number of total red blood cell count level. The test is classed as functional, organism-based. An outline of the steps:
as §1

The species named for test [10] is Rattus norvegicus. In words: Anti-diabetic activity against STZ-induced diabetic Wistar rat model assessed as clear boundaries in pancreatic islet […] by H and E staining based analysis. The test is classed as functional, organism-based. A digest of the protocol: as §2
Test [11] is filed under the species Rattus norvegicus. In words: Anti-inflammatory activity in STZ-induced diabetic Wistar rat model assessed as decrease in IL-1beta level in blood by ELISA method.
In test [12] the test system is Rattus norvegicus. In words: Antidiabetic activity against STZ-induced oxidative stress in Wistar rats model assessed as increase in SOD level in pancreatic tissue at 10 mg/kg, po administered for 21 days measured on day 35 by absorbance based UV-spectroscopic analysis. To be noted: time 35.0 day.
Test [13] deals with Rattus norvegicus. Put plainly: Antidiabetic activity against streptozotocin-induced Wistar rat assessed as increase in PPAR-gamma level at 10 mg/kg, po administered for 21 days measured on day 35 by ELISA analysis. The format is functional, organism-based. Conditions: time 35.0 day. A digest of the protocol: as §1
Test [14] is filed under the species Rattus norvegicus. Put plainly: Anti-diabetic activity against STZ-induced diabetic Wistar rat model assessed as reduced necrosis in pancreatic tissue […] by H and E staining based analysis. The format is functional, organism-based. An outline of the steps: as §2
For test [15], the species on record is Rattus norvegicus. Put plainly: Anti-inflammatory activity in STZ-induced diabetic Wistar rat model assessed as […] level in serum by ELISA method. The test is classed as functional, organism-based. An outline of the steps:
as §1
(In general: An ELISA detects its analyte on a solid surface through an enzyme-linked reagent.)

The species named for test [16] is Rattus norvegicus. In words: Anti-diabetic activity against STZ-induced diabetic Wistar rat model assessed as increase increase in number of neutrophils level. The test is classed as functional, organism-based. An outline of the steps: as §1
The species entered for test [17] is Rattus norvegicus. In words: Anti-diabetic activity against STZ-induced diabetic Wistar rat model assessed as increase increase in number of haemoglobin level. The format is functional, organism-based. A digest of the protocol:
as §1

For test [18], the species on record is Rattus norvegicus. Put plainly: Anti-diabetic activity against STZ-induced diabetic Wistar rat model assessed as alteration in kidney morphology […] by H and E staining based analysis. The format is functional, organism-based. A digest of the protocol:
as §2

Test [19] has as its system Rattus norvegicus. In words: Anti-diabetic activity against STZ-induced diabetic Wistar rat model assessed as decrease in dilatation of central vein at 10 mg/kg, po by H and E staining based analysis.
For test [20], the species on record is Rattus norvegicus. Put plainly: Anti-diabetic activity against STZ-induced diabetic Wistar rat model assessed as improvement in pancreas islet morphology […] by H and E staining based analysis. The format is functional, organism-based. An outline of the steps: as §2

SMILES strings stand for the structures. Activity calls are given as the source filed them. No cut-off for these calls is given here.

In general, IC50 refers to the point on the concentration scale where inhibition reaches its midpoint.

Consider `C#CCOc1ccc(/C=C2\SC(=O)N(Cc3cccc([N+](=O)[O-])c3)C2=O)cc1OCC`, for which the Activity_index in the test on PANC-1 [1] stood at 752; with PANC-1 [7], 109. Besides, the outcome in the test with Rattus norvegicus [2], in the test on Rattus norvegicus [4], in the test listed under Rattus norvegicus [5], in the test filed under Rattus norvegicus [6], in the test listed under Rattus norvegicus [8] and in the test filed under Rattus norvegicus [9] was Active. Moreover, the result in the test listed under Rattus norvegicus [10], in the test filed under Rattus norvegicus [11], in the test on Rattus norvegicus [12], with Rattus norvegicus [13], in the test filed under Rattus norvegicus [14] and in the test listed under Rattus norvegicus [15] was Active. For the same compound, the result in the test filed under Rattus norvegicus [16] and in the test filed under Rattus norvegicus [17] was Active. In addition, in [3], the IC50 worked out at 5.15 µM.

Take `C=CCOc1ccc(/C=C2\SC(=O)N(Cc3cccc([N+](=O)[O-])c3)C2=O)cc1OCC`: the results for the Activity_index in the test with PANC-1 [1] and in the test on PANC-1 [7] were 2242 and 797, respectively. In addition, the outcome in the test listed under Rattus norvegicus [18], in the test with Rattus norvegicus [2], with Rattus norvegicus [4], with Rattus norvegicus [19], in the test listed under Rattus norvegicus [9] and in the test filed under Rattus norvegicus [11] was Active. Moreover, the result in the test with Rattus norvegicus [12], in the test with Rattus norvegicus [13], in the test filed under Rattus norvegicus [20], in the test filed under Rattus norvegicus [15], in the test listed under Rattus norvegicus [16] and in the test filed under Rattus norvegicus [17] was Active. The IC50 in test [3] is 9.8 µM.
